According to paper PMC6424611 (Journal of molecular biology, 2019):
Where no end group is shown, it is not given here. The star is where a group is joined. Biotin = O=C1N[C@H]2[C@H](CS[C@H]2CCCCC(=O)*)N1; TTDS = NCCCOCCOCCOCCCNC(=O)CCC(=O)*

Assays:
ARHGEF12 = assay: NanoBiT protein-protein interaction assay; type: cell-based, human; conditions: RSK1–ARHGEF12 sensor, 20 ng/ml EGF, serum-starved HEK293T, 60 min
How it was run: (§1)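 Full-length RSK1 (N-terminal SmBiT) is paired with an N-terminal LgBiT fusion of the partner: ARHGEF12 isoform 2, GOPC isoform 2, PARD3B 1–913, or SYNJ2BP. Sensors are transiently co-expressed in HEK293T cells, which are serum-starved for 20 h from 4 h post-transfection and assayed with Nano-Glo at 24 h. Steady-state signal is referenced to the wild-type pair. For the EGF response (20 ng/ml, 60 min), signal is normalized to initial luminescence and to unstimulated furimazine decay. At least 6 replicates.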

MAGI1 = assay: NanoBiT protein-protein interaction assay; type: cell-based, human; conditions: RSK1–MAGI1 sensor, 20 ng/ml EGF, serum-starved HEK293T, 60 min
How it was run: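 Full-length RSK1 (N-terminal SmBiT) is co-expressed with full-length MAGI1–LgBiT in HEK293T cells by FuGene HD transfection, then serum-starved for 20 h in CO2-independent medium. Cells are read with Nano-Glo 24 h post-transfection. Steady-state luminescence of mutant sensors is referenced to the wild-type pair. For the 20 ng/ml EGF response, signal is followed for 60 min and normalized to initial luminescence and to furimazine decay in unstimulated cells. At least 6 biological replicates.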

PARD3B = assay: NanoBiT protein-protein interaction assay; type: cell-based, human; conditions: RSK1–PARD3B sensor, 20 ng/ml EGF, serum-starved HEK293T, 60 min
How it was run: as §1

SYNJ2BP = assay: NanoBiT protein-protein interaction assay; type: cell-based, human; conditions: RSK1–SYNJ2BP sensor, 20 ng/ml EGF, serum-starved HEK293T, 60 min
How it was run: as §1

GOPC = assay: NanoBiT protein-protein interaction assay; type: cell-based, human; conditions: RSK1–GOPC sensor, 20 ng/ml EGF, serum-starved HEK293T, 60 min
How it was run: as §1

ERK2 = assay: NanoBiT protein-protein interaction assay; type: cell-based; conditions: RSK1–ERK2 sensor, 20 ng/ml EGF, serum-starved HEK293T, 60 min
How it was run: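 Full-length RSK1 carries an N-terminal SmBiT tag, and full-length ERK2 is fused to LgBiT. HEK293T cells (DMEM, 10% FBS) are seeded at 2×10^4/well 24 h before FuGene HD co-transfection, then starved for 20 h in CO2-independent medium from 4 h post-transfection. After 20 ng/ml EGF, Nano-Glo luminescence is followed for 60 min and normalized to initial signal and to furimazine decay in unstimulated cells. At least 6 biological replicates.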

RhoA = assay: G-LISA RhoA activation assay; type: cell-based; conditions: ARHGEF12 mutants, n=4
SNX27 PDZ [1] = biological target: T1, SNX27 PDZ (Homo sapiens, UniProt Q96L92); assay: surface plasmon resonance; type: binding; conditions: internal standard; biotinylated HPV16 E6 peptide immobilized; steady state
SNTG2 PDZ = biological target: T2, SNTG2 PDZ (Homo sapiens, UniProt Q9NY99); assay: surface plasmon resonance; type: binding; conditions: internal standard; biotinylated HPV16 E6 peptide immobilized; steady state
T2 sequence (Q9NY99 73-156 limits assumed): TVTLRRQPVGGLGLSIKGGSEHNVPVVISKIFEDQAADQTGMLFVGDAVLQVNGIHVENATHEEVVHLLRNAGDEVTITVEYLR
How it was run: (§2)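 Biacore SPR on a CM5 chip. Streptavidin was immobilized by EDC coupling, then biotinylated HPV16 E6 peptide was captured and extensively washed. Tandem Ni/MBP-purified MBP-PDZ domains were then injected. The E6 peptide served as an internal standard.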

MAST1 PDZ = biological target: T3, MAST1 PDZ (Homo sapiens, UniProt Q9Y2H9); assay: surface plasmon resonance; type: binding; conditions: internal standard; biotinylated HPV16 E6 peptide immobilized; steady state
T3 sequence (Q9Y2H9 967-1055 limits assumed): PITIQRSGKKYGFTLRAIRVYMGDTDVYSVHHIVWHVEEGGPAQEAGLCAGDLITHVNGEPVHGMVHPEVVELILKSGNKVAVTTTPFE
How it was run: as §2

PARD3B-1 PDZ [2] = biological target: T4, PARD3B-1 PDZ (Homo sapiens, UniProt Q8TEW8); assay: surface plasmon resonance; type: binding; conditions: internal standard; biotinylated HPV16 E6 peptide immobilized; steady state
T4 sequence (Q8TEW8 201-289 limits assumed): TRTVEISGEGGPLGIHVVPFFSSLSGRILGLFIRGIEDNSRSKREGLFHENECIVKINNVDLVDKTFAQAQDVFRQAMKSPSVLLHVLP
How it was run: as §2

GRID2IP-2 PDZ [3] = biological target: T5, GRID2IP-2 PDZ (Homo sapiens, UniProt A4D2P6); assay: surface plasmon resonance; type: binding; conditions: internal standard; biotinylated HPV16 E6 peptide immobilized; steady state
How it was run: as §2

HTRA1 PDZ = HTRA1 PDZ (Homo sapiens, UniProt Q92743); assay: surface plasmon resonance; type: binding; conditions: internal standard; biotinylated HPV16 E6 peptide immobilized; steady state
How it was run: as §2

GORASP2 PDZ = assay: surface plasmon resonance; type: binding, human; conditions: internal standard; biotinylated HPV16 E6 peptide immobilized; steady state
How it was run: as §2

PDZD7-3 PDZ = biological target: T6, PDZD7-3 PDZ (Homo sapiens, UniProt Q9H5P4); assay: surface plasmon resonance; type: binding; conditions: internal standard; biotinylated HPV16 E6 peptide immobilized; steady state
T6 sequence (Q9H5P4 862-934 limits assumed): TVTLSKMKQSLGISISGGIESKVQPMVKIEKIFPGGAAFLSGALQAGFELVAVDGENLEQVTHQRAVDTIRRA
How it was run: as §2

GOPC PDZ = GOPC PDZ (Homo sapiens, UniProt Q9HD26); assay: surface plasmon resonance; type: binding; conditions: internal standard; biotinylated HPV16 E6 peptide immobilized; steady state
GRID2IP-2 PDZ [4] = biological target: T5, GRID2IP-2 PDZ; assay: holdup assay; type: binding; conditions: words; GRID2IP
How it was run: (§3)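 Automated holdup in triplicate measured biotinylated (N-terminal TTDS linker) RSK1 725–735 peptides, unphosphorylated or phosphorylated, against E. coli-expressed PDZome v2 domains. Soluble lysate was adjusted to ~4 μM, giving 255 domains for the unphosphorylated and 252 for the phosphorylated peptide. Binding intensity (BI) is the fraction of PDZ depleted from the fluid phase. BI 0.2 was the high-confidence threshold.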

ARHGEF12 PDZ = biological target: T7, ARHGEF12 PDZ (Homo sapiens, UniProt Q9NZN5); assay: holdup assay; type: binding; conditions: words
T7 sequence (Q9NZN5 72-151 limits assumed): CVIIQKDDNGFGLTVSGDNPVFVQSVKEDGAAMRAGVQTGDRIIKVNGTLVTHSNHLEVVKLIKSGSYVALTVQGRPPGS
How it was run: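 Automated holdup against N-terminally biotinylated (TTDS linker) RSK1 725–735 peptides, unphosphorylated and phosphorylated, in triplicate. PDZome v2 clones were codon-optimized and expressed in E. coli, with soluble lysate adjusted to ~4 μM. BI is the PDZ fraction depleted from the fluid phase.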

PARD3B-1 PDZ [5] = biological target: T4, PARD3B-1 PDZ; assay: holdup assay; type: binding; conditions: words; PARD3B
How it was run: as §3

[6] = system: first PDZ domain of Scribble; assay: holdup assay; type: binding, human
[7] = system: first PDZ domain of NHERF (EBP50); assay: holdup assay; type: binding, human
SNX27 PDZ [8] = biological target: T1, SNX27 PDZ; assay: holdup assay; type: binding; conditions: words

T5 sequence (A4D2P6 279-356 limits assumed): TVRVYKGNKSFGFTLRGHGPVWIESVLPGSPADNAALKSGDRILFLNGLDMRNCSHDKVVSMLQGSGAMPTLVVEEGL
HTRA1 PDZ, sequence (Q92743 365-467 limits assumed): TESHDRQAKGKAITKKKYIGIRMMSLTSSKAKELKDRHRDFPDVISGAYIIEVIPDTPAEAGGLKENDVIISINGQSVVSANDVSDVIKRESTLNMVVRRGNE

Q: For “EGF: epidermal growth factor (Sigma-Aldrich), 20 ng/ml (NSDSECPLSHDGYCLHDGVCMYIEALDKYACNCVVGYIGERCQYRDLKWWELR; UniProt P01133 971-1023, looked up)”, which “change in luminescence after EGF” value (ARHGEF12) is on record?
A: Its value is “decrease in luminescence”.

Q: What about the “change in luminescence after EGF” value (MAGI1) of the same compound?
A: Its value is “decrease in luminescence”.

Q: And the “change in luminescence after EGF” value (PARD3B)?
A: Its value is “did not show any change”.

Q: And the “change in luminescence after EGF” value (SYNJ2BP)?
A: Its value is “increased luminescence”.

Q: What about the “change in luminescence after EGF” value (GOPC) of the same compound?
A: The value was “decrease in luminescence”.

Q: And the “change in luminescence after EGF” value (ERK2)?
A: The value was “time-modulated decrease of the luminescence signal”.

Q: “S1288E: ARHGEF12 mutant mimicking the RSK1 phosphorylation site” was tested. Which “decrease of RhoA signal by ARHGEF12 mutation” value (RhoA) did it give?
A: Its value is 20%.

Q: What does the source list for `CC(C)C[C@H](NC(=O)[C@H](CCC(N)=O)NC(=O)[C@@H](NC(=O)[C@H](CCC(=O)O)NC(=O)[C@H](CCCNC(=N)N)NC(=O)[C@H](CCCNC(=N)N)NC(=O)[C@@H](NC(=O)[C@H](CCCNC(=N)N)NC(=O)[C@H](CO)NC(=O)[C@@H](N)CO)[C@@H](C)O)[C@@H](C)O)C(=O)O` [HPV16 E6]?
A: KD, SPR, HPV16 E6 (SNX27 PDZ [1]): no binding; KD, SPR, HPV16 E6 (SNTG2 PDZ): no binding; KD, SPR, HPV16 E6 (MAST1 PDZ): no binding; KD, SPR, HPV16 E6 (PARD3B-1 PDZ [2]): no binding; KD, SPR, HPV16 E6 (GRID2IP-2 PDZ [3]): no binding; KD, SPR, HPV16 E6 (HTRA1 PDZ): no binding; KD, SPR, HPV16 E6 (GORASP2 PDZ): no binding; KD, SPR, HPV16 E6 (PDZD7-3 PDZ): no binding; KD, SPR, HPV16 E6 (GOPC PDZ): no binding

Q: How did the “effect of phosphorylation on binding” value (GRID2IP-2 PDZ [4]) turn out when “RSK1 PBM: PDZ binding motif of the RSK1 C-terminal tail ({Biotin-TTDS}-RRVRKLPSTTL)” was run?
A: The value was “mostly eliminated”.

Q: What about the “effect of phosphorylation on binding” value (ARHGEF12 PDZ) of the same compound?
A: The value was “mostly eliminated”.

Q: What about the “affinity to both states of the RSK1 PBM” value (PARD3B-1 PDZ [5]) of the same compound?
A: Its value is “comparable affinities to both states”.

Q: What about the BI [6] of the same compound?
A: Its BI is 0.17–0.18.

Q: What about the interaction detected [7] of the same compound?
A: Its interaction detected is “did not detect any interaction”.

Q: And the “effect of phosphorylation on binding” value (SNX27 PDZ [8])?
A: Its value is “promoted by phosphorylation”.
